Test results published in PMC7029794 (Cancer chemotherapy and pharmacology, 2019).
Where two headings read alike, the source gives them in different places.

Experiments:
[1] = CF1 mice, 5 minutes after injection, cited from earlier work
[2] = Ribociclib protein binding in mouse plasma; format: in vitro ADME; conditions: CD1, mouse
Method in brief: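 The test compound was spiked into CD1 mouse plasma (sodium heparin) at final 500, 1000, 2500 and 5000 ng/ml. Spiked plasma was ultrafiltered through a 10 kDa cut-off device by centrifugation for 30 min at 3600 rpm, 37°C, and the filtrate was stored at −80°C. Fraction unbound was calculated as the filtrate concentration divided by the total plasma concentration.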

[3] = Cerebral microdialysis study in non-tumor bearing mice; format: in vivo, CD1 nude mice; conditions: 100 mg/kg oral
Method in brief: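 After a single oral 100 mg/kg dose, brain ECF was microdialysed with Ringer's after at least 1 h probe equilibration. Plasma was sampled at 0.08, 1.5 and 7 h (some at 24 h). ECF was corrected by in vitro probe recovery at 1 μg/mL, 37°C, 0.5 μL/min. A one-compartment plus ECF compartment model was fitted in NONMEM with plasma parameters fixed.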

[4] = format: in vivo, CD1 nude mice
Method in brief: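 Female CD1 nude mice (n=9) bearing cortical SJ-DIPGx7 allografts received a single oral 100 mg/kg dose (10 mg/ml in 0.5% methyl cellulose). Sampling used a population design with multiple samples per mouse up to 24 h: retro-orbital bleeds and terminal cardiac puncture, into heparin. Plasma was assayed by LC-MS/MS. A one-compartment model with an oral dosing compartment was fitted by nonlinear mixed-effects modelling (NONMEM).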

CDK-cyclin D1 = conditions: read-out: IC50 for CDK-cyclin D1; no reference given; cited from earlier work
[5] = cited from earlier work
[6] = Cerebral microdialysis study in mice bearing SJ-DIPGx7; format: in vivo, CD1 nude mice; conditions: glioma mice, 100 mg/kg oral
Method in brief: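 Female CD1 nude mice with cortical allografts of 1·10^6 SJ-DIPGx7 cells (n=16); a guide cannula was implanted stereotactically into the cortex. After a single oral 100 mg/kg dose, tumor ECF was microdialysed with Ringer's after at least 1 h probe equilibration, and plasma was sampled at 0.08, 1.5 and 7 h (some at 24 h). ECF values were corrected by per-probe in vitro recovery. Data were fitted in NONMEM with plasma parameters and V3 fixed.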

[7] = in vivo, po, 30 mg/kg, cited from earlier work
[8] = adults at the recommended dose; cited from earlier work
[9] = Full-plasma PK study, glioma mice, 100 mg/kg oral

CC(=O)c1c(C)c2cnc(Nc3ccc(N4CCNCC4)cn3)nc2n(C2CCCC2)c1=O [palbociclib]
Kp,uu [1]: 0.01 ± 0.003 | Kp,brain ([1]; dose 0.5 μmole/kg): 0.13 ± 0.04

CN(C)C(=O)c1cc2cnc(Nc3ccc(N4CCNCC4)cn3)nc2n1C1CCCC1 [ribociclib, Ribociclib]
fraction unbound at 30 min [2]: 0.23 | θCL23 Influx clearance from plasma to ECF compartment, Estimate (%RSE) [3]: 0.124 (26.8) L/hr/kg | θCL32 Efflux clearance from ECF to plasma compartment, Estimate (%RSE) [3]: 7.78 (8.81) L/hr/kg | AUC(0-t) ([3]; CD1 nude, mouse, brain ECF, po, 100 mg/kg, Brain/tumor ECF AUC0–24h, n=12, brain ECF): 736 ± 610 ng·h/mL | half-life ([4]; CD1 nude, mouse, plasma, po, 100 mg/kg): 4.67 ± 0.64 h | θCL Clearance, Estimate (%RSE) [4, 9]: 2.78 (1.8) L/hr/kg | θKa First-order absorption constant, Estimate (%RSE) [4, 9]: 2.75 (5.26) 1/hr | θVc Volume of central compartment, Estimate (%RSE) [4, 9]: 18.6 (3.87) L/kg | IC50 (CDK-cyclin D1): 10 nM | fraction unbound ([5]; assumed value for phase I comparison): 0.30 | unbound AUC ([5]; phase I study, assuming a fraction unbound of 0.30): ~ 6000 ng/ml*hr | AUC(0-t) ([6]; CD1 nude, mouse, tumor ECF, po, 100 mg/kg, Brain/tumor ECF AUC0–24h, n=16, tumor ECF): 433 ± 451 ng·h/mL | θCL23 Influx clearance from plasma to ECF compartment, Estimate (%RSE) [6]: 0.000000838 (24) L/hr/kg | θCL32 Efflux clearance from ECF to plasma compartment, Estimate (%RSE) [6]: 0.0000808 (11.5) L/hr/kg

CCN1CCN(Cc2ccc(Nc3ncc(F)c(-c4cc(F)c5nc(C)n(C(C)C)c5c4)n3)nc2)CC1 [abemaciclib]
Kp,brain ([7]; 24 h): 0.21 ± 0.04 | Kp,uu ([7]; 24 h): 0.03 ± 0.01 | plasma AUC [7]: 69,300 ng/ml*hr | plasma AUC [8]: 5520 ng·h/mL
